Source: the EternaBench riboswitch data

System: MS2 coat protein
Test: apparent Kd, MS2 coat protein; higher = weaker binding; RNA-MaP array; FMN 200 µM where present
Summary of the method: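 Designs were transcribed by stalled E. coli RNA polymerase on Illumina sequencing-chip clusters. They were titrated with SNAP-549-labelled MS2 coat protein from 0.7 or 1.5 nM, doubling to 3 µM, in 100 mM Tris-HCl pH 7.5, 80 mM KCl, 4 mM MgCl2, BSA, DTT, yeast tRNA and Tween-20, without and then with constant ligand. The apparent Kd is the median of filtered per-cluster fits after normalisation of green signal to red-channel RNA signal and control-cluster median Fmax.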

[1] = designed as: OFF switch for flavin mononucleotide, no ligand
[2] = ligand present: flavin mononucleotide, designed as: OFF switch for flavin mononucleotide
[3] = designed as: ON switch for flavin mononucleotide, no ligand
[4] = ligand present: flavin mononucleotide, designed as: ON switch for flavin mononucleotide

Sequence | apparent Kd [1] [nM] | apparent Kd [2] [nM] | apparent Kd [3] [nM] | apparent Kd [4] [nM]
AAGGUACGAGGAUAUACAUAGAUACAGACACAUGUGCAUGUACAUGAGGAUCACCCAUGUAGAAGGCGUAUAUA | 30.2 | 110 |  | 
GCAUGCAUAGCGAUAUGAUCGAGAGAUCAUGUCGCUAAAUUUAGAAGGACAUGAGGAUCACCCAUGUAGGAUAUGGGAGCAUGU |  |  | 92.1 | 15.4
GACCGUCACAGUUACCGGUUGAACGAGGAUAUGAUUACUGGGCCUGCACAUGAGGAUCACCCAUGUCAGAAGGCGUUCAGUCCC | 5.86 | 18.9 |  | 
GCAGCACUGUAGAACAUGAGGAUCACCCAUGUCGAUUGUUAUGAGGAUAUGCAUCGUAUGAAGAUGCAGAAGGCAUUGUGCUGC |  |  | 5.59 | 5.16
AGAAACUACGAGAAGGACAUGUGGUCCUUCAGUUACAUGAGGAUCACCCAUGUAGGAUAUCGUAGUUUCAGGAUCGUGAGAUCA | 40.8 | 12.3 |  | 
CGGAAAAGGUAGGAUAUGCUAGACGAAAGUCUAGCAGAAGGACCUACAUGAGGAUCACCCAUGUGUCCAAUCCG | 56.3 | 24.7 |  | 
AGGAGUAAAGGGAAUAACAUGAGGAUCACCCAUGUAUGGGAGAGAAGGCAUAUCGGAGGACGAUAUGAGGAUAUUUAAACUCUA |  |  | 62.6 | 18.7
AACAGGUGAGGAUAUCGAACAACAACAACAACAACAACAAACGAGAAGGCACAUGAGGAUCACCCAUGUAAGAA | 20 | 17.5 |  | 
CUGGACGUCGUAGGAUAUGUAGGAUAUUCCUACAUGAGGAUCACCCAUGUUGACAUGGAAGAAGGACAGAAGGACGAUGUCCAU |  |  | 229 | 4.55
AAAAAGCGAGGAUAUACAUGAGGAUCACCCAUGUCAAAAGGUAAGACCGCAGAAAAAAGUAGAAGGCGCAAAAA | 63 | 137 |  | 
GUGACGAUGUAAGGAUAUGCAGUGGAUAACACUGCAGAAGGUACAUGAGGAUCACCCAUGUAACUCUAAUAAUAAUAACGUCAC | 12.1 | 17 |  | 
AUAAAACAUGAGGAUCACCCAUGUCAACAAAGUCGAGGAUAUGGGUAAAUAAAAUAAGAACCAGAAGGCGAAUAAU |  |  | 597 | 132
UUGGACGUCGUAGGAUAUGUAGGAUAUCCCUACAUGAGGAUCACCCAUGUUGACAUGGAAGAAGGACAGAAGGACGAUGUCCAU |  |  | 105 | 11.8
ACUAGAAGCGUGAGAUAUCACAUGAGGAUCACCCAUGUGACGCAGGAUAUAACAAUAUCAGAAGGUUAGAAGGGUGAGCACGCC |  |  | 101 | 52.9
AAGUAGGUAGGAUAUACAUGGAUAUACAUUCAUGUGGAUUUACAUGAGGAUCACCCAUGUAGAAGGACCUAAUA | 118 | 30.8 |  | 
AGUGUCAUCGAGAAGGCCUCAUGAACAUGAGGAUCACCCAUGUAAGAUGGGAGGAUAUCGAUGAUACAGCUACGUUUCGUAGCA |  |  | 51.1 | 31.9
AACUCGUCAGGAUAUGCGCGCAGUUACUACGCUUCGCAAUUGCAGAAGGGACAUGAGGAUCACCCAUGUAGAUC | 34.6 | 57.3 |  | 
AACACGAGAGGUGUUGUCUAAUCACAUGAGGAUCACCCAUGUAAGGAUAUCGCGGCUAUCGGCAUCGAGAAGGUACAGGGAGCA | 17.8 | 38.2 |  | 
GGCUAGUCAGGAUAUACGAACAUGUCGCCAGAUGUCAAGGUACAUGAGGAUCACCCAUGUAGAAGGGACUAGCC | 42.7 | 168 |  | 
UCAUUUCUGUAAGGAUAUUUAAACAUGACGAUACAUGAGGAUCACCCAUGUAAAGAAGGUACAAAUACAUAUAAUGCAAUGUUC | 7.55 | 7.39 |  | 
GGACGGAAAGUGAGGAUAUGCUCUACCUCGGUAGAGCAGAAGGCACAUGAGGAUCACCCAUGUGAUAACUGUUC | 19.1 | 93 |  | 
GAGACUACCGAGAAGGGCAUAUUAAGACUCUUCGUACUACGCCUAGACAUGAGGAUCACCCAUGUGCAGGAUAUCGAGCGGCUC | 6.38 | 6.05 |  | 
CAAUUUAUAUCAGGAUAUACAAUACAAUUAUUAGUAGAAGGGAUUAAUACAUGAGGAUCACCCAUGUCAUGUGUCAUAAUAACC | 22.6 | 18.1 |  | 
GUGGUCAGACAUGAGGAUCACCCAUGUGGAAUAAAUAACACACAGGAUAUCGAAUAUAAAAUAUACGAGAAGGGUGGAUUGGUG |  |  | 388 | 209
AAAAAAAAAACGCAGGAUAUCCAAAAAAAAACAUGAGGAUCACCCAUGUAAAAAAAAAAAAAAUGGGAGAAGGGUGAAAAAAAAAA |  |  | 114 | 51
AGCAUGUUUACAUGAGGAUCACCCAUGUUUUUUAAGGAUAUCAGAAGGUACAUUUUGAGUUAGAGUAAGGAUAUGAUAUAUGCG |  |  | 11.9 | 8.82
GUACGUGGACAGAAGGCGACAUGAGGAUCACCCAUGUUGGCUCGGGUAUGACCAAUCCGCAUGAUUGAGGAUAUGUCUGCGGGC | 9.07 | 62.4 |  | 
UUUAUUUUUACAGGAUAUCAUCUAUAUAACUCAUGCAAAUGUUUACAUGAGGAUCACCCAUGUUAUGAGAAGGGUAUUGAAACA |  |  | 361 | 216

Sequence | apparent Kd [1] [nM] | apparent Kd [2] [nM] | apparent Kd [3] [nM] | apparent Kd [4] [nM]
GGAUGACAUAGUCAUCCUUAACGAACAUGAGGAUCACCCAUGUAGGAUAUGCUACUCAAAGAGUAGCAGAAGGACAUGUGUCUU | 27.2 | 157 |  | 
GGUGCGUAUGUGAGGAUAUGCUGGUCCUUGGAUCGGCAGAAGGCACAUGAGGAUCACCCAUGUGGUGUCGUACC | 339 | 24.4 |  | 
GUAGCUAUCGGAGGAUAUUCAUACCGGAAACGGACAUGAGGAUCACCCAUGUGGCGAAAGCCAUGGGAGAAGGCCGAUAGCUAC |  |  | 606 | 131
AUCAGCUCGUCAGGAUAUACGUCACUGCUUCGGCAGUGUGGUAAGAUCACAUGAGGAUCACCCAUGUAGAAGGGACGAGCUGAA | 13.3 | 259 |  | 
UUAAAUCAUGUAGGAUAUGCGUGGAGAAACUAUGCAGAAGGACAUGAGGAUCACCCAUGUGCUUCCGUCUGCGUACAGAUGGUA | 26.3 | 156 |  | 
UUUUAACAUGAGGAUCACCCAUGUGAGGAUAUCGAAAUUUAUAUUAAUAUUUUUAAAUCGAGAAGGCACAUUUU | 121 | 109 |  | 
CGUGACGACAUAGGAUAUUGAUACAUGAGGAUCACCCAUGUCAACCAUUUAUCUCAAAUUGUUGACAAGAAGGAUGUGGUCACG |  |  | 263 | 13.6
GUAGCACAAACAAAUGUAACAUGAGGAUCACCCAUGUGUUAUGAGGAUAUGGAUGUGAAGUUAAUCCAGAAGGCAUUAUGCUAA |  |  | 17.2 | 15.1
AAAUAAACUACCAAGAUAUCCUCACAUGAGGAUCACCCAUGUCAGGAUAUUUGUCCUAAAAGGACAGAGAAGGGACGUGGUAGA | 6.24 | 14.8 |  | 
AAAUUUAACGAAGGAUAUGGAUACAUGAGGAUCACCCAUGUAUAUUUUGUGAUCUUGUAAAAGUACCAGAAGGUCGUAUACAUA | 85.7 | 208 |  | 
GGUGGUCCUGUUACAUGAGGAUCACCCAUGUGAGGGCCACGUAGAAGGACCCAGAACUCCUUUGGGUAGGAUAUAUGGGCCUUC | 4.78 | 5.97 |  | 
UCAGGCUUCGAGAAGGACAUGAAUCGUAGCAUUGCUACGAUCAUUGAUACAUGAGGAUCACCCAUGUAGGAUAUCGGAGUCUGC | 5.99 | 6.75 |  | 
GUCAUACAUGAGGAUCACCCAUGUAAGGAUAUGCUAGCGGUCGGAAGAAUGACUGCUAGCAGAAGGUACAUGAU | 64.1 | 121 |  | 
AAUCGGGAGCAGAAGGCAUGUCAAAAGACAUGAGGAUCACCCAUGUAUAAAAGGCGAAAGCCGCAUGAGGAUAUGCUCCCGUAA |  |  | 29.4 | 5.81
GAGCGAAAGCUCAAUGUCGAUAGCAGAAGGACGUGAAAACAUGAAAACACAUGAGGAUCACCCAUGUAGGAUAUGCUAUCGACU | 11.2 | 27.6 |  | 
UUCUCGAUGUAGAAGGCCGCGUCCGGCUCACGCGGAGGAUAUACAUGAGGAUCACCCAUGUGUCUGUGGCUUAUAAGGUACGGA | 98.8 | 67.7 |  | 
UGUAUGGACAGAGGAUAUGCCGGUAGGAUCUACUAUCGAAGAAUCCUCACAUGAGGAUCACCCAUGUAGAAGGCUGUCCAUACU | 9.36 | 42.8 |  | 
GUAUCUUACCGAGGAUAUUUACGAUUAGUGUAGACAUGAGGAUCACCCAUGUGGCGUUAGUCACGGGAGAAGGCGGUUUGAUAC |  |  | 92.2 | 20.5
AGUUAAUAUCGAGGAUAUCCUCAUAGACAUGAGGAUCACCCAUGUUAACAUGGAGAAGGCGAUAUUAACAGCAUGUUACAUGCA |  |  | 231 | 26.8
AUUAUUAUAAAUUAAGGAAGAAUCAGAAGGCGUUACAUGAGGAUCACCCAUGUUUUGUAUAGUAACGAGGAUAUGAUAUGGAAA | 17.5 | 14 |  | 
UGCUACAUGAGGAUCACCCAUGUAAUGUGGGAUUCGUUAGGACAGGAUAUGAUUGUAUAGUUUUUUCAGAAGGGUCAUUACUUU | 69.2 | 135 |  | 
AUUUAUGGCCAGAAGGACAUGAGGAUCACCCAUGUAGGAUAUGGACGAUUUUGCUCGGCGGUUCGUUAAGAAAGCACCGGUGGU |  |  | 16.5 | 7.39
GGAUGCCGCUCAGGAUAUGUGGGUUGUCUAGUAUCUAGAUUCCACAUGAGGAUCACCCAUGUAACACAGAAGGGAGAUGGUGAU |  |  | 526 | 23.2
GCUGUCGCAUGAGGAUAUGGACUGCUUUGCAGUCCAGAAGGCAUGUCAAUAGACAUGAGGAUCACCCAUGUAGUUAAGACAGCA |  |  | 704 | 42.4
CACAAGUAUAACGAUUUCAAGGCACAGGAUAUGAGUGUGCACAUGAGGAUCACCCAUGUUAUAACUUAGAAGGGUGACCAUCGC |  |  | 402 | 433
GGAUUUACUGAGGAUAUUGCAUCACCCGACUGAUAAGAAGGCAGAACAUGAGGAUCACCCAUGUGGGUACUCAC | 53.7 | 63.2 |  | 
UGGUACUAGGGAGGAUAUGGGCAGAUACAUGAGGAUCACCCAUGUUUAAGAAUGCCGAGAGGCAACUAGAAGGCCCUAGUACCU |  |  | 553 | 25.5
